Data reported in BindingDB's records for doi:10.1021/jm049090z (The Bristol-Myers Squibb Pharmaceutical Research Institute, 2005).

What follows are compounds tested against T1, DNA topoisomerase 1 (Homo sapiens, UniProt P11387) (assay: Topoisomerase I activity for single-strand breaks in the DNA substrate).
T1 sequence (P11387 whole entry): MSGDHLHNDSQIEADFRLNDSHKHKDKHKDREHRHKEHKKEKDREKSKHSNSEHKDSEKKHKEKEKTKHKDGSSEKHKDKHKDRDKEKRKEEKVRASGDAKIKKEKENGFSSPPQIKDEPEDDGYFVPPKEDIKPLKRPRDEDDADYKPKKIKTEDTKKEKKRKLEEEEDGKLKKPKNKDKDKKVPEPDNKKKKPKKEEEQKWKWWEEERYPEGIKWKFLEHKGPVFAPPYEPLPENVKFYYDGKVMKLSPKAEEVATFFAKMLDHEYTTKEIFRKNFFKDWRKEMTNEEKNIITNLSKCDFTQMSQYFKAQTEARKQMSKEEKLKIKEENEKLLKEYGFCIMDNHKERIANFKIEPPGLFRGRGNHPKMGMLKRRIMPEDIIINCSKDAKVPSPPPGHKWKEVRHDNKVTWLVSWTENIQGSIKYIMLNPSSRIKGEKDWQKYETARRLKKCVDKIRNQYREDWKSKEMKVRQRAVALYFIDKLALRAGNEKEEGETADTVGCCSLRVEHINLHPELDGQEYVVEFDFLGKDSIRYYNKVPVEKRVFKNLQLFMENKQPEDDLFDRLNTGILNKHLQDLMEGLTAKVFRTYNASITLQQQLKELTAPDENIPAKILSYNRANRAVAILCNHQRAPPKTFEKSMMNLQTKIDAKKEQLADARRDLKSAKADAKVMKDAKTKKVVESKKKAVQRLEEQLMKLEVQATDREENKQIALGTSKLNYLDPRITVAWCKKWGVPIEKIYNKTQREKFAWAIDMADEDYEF
Procedure, shortened: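 Topo I-mediated DNA cleavage assay using covalently closed, supercoiled phage PM2 DNA as substrate; read-out is induction of single-strand breaks.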

Row | SMILES | EC50
1 | O=C1NC(=O)c2c1c1c3cc(F)c(F)cc3sc1c1c2c2cc(F)c(F)cc2n1C1OC(CO)C(F)(F)C(O)C1O (centres undefined) [13-(5,5-difluoro-3,4-dihydroxy-6-hydroxymethyltetrahydro-2H-2-pyranyl)-2,3,9,10-tetrafluoro-5,6,7,13-tetrahydrobenzo[4,5]thieno[2,3-a]pyrrolo[4,3-c]carbazole-5,7-dione] | 80 nM
2 | O=C1NC(=O)c2c1c1c3cc(F)c(F)cc3sc1c1c2c2cc(F)c(F)cc2n1C1OC(CF)C(O)C(O)C1O (centres undefined) [2,3,9,10-tetrafluoro-13-(6-fluoromethyl-3,4,5-trihydroxytetrahydro-2H-2-pyranyl)-5,6,7,13-tetrahydrobenzo[4,5]thieno[2,3-a]pyrrolo[4,3-c]carbazole-5,7-dione] | 240 nM
3 | O=C1NC(=O)c2c1c1c3cc(F)c(F)cc3[nH]c1c1c2c2cc(F)c(F)cc2n1C1OC(CF)C(O)C(O)C1O (centres undefined) [2,3,9,10-tetrafluoro-12-(6-fluoromethyl-3,4,5-trihydroxytetrahydro-2H-2-pyranyl)-6,7,12,13-tetrahydro-5H-indolo[2,3-a]pyrrolo[3,4-c]carbazole-5,7-dione] | 480 nM
4 | O=C1NC(=O)c2c1c1c3cc(F)ccc3[nH]c1c1c2c2cc(F)ccc2n1C1OC(CF)[C@@H](O)C(O)C1O (some centres undefined) [Name not given] | 704 nM
